# The source made the active and inactive calls. The rule behind the calls is not given here.
# What was measured:
# [1] = Binding affinity to glucagon receptor in pig liver membrane by membrane filter assay; format: cell membranes, Sus scrofa
# Homo sapiens [2] = species on record: Homo sapiens; assay: Selectivity ratio of IC50 for human recombinant glucagon receptor to IC50 for human recombinant GIPR
# Procedure, shortened: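 Competition binding of compounds to recombinant human glucagon and GIP receptors on BHK cell membranes, run in parallel as a scintillation proximity assay and, for selected compounds, as a membrane filtration assay.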
# Glucagon receptor [3] = biological target: Glucagon receptor (Mus musculus, UniProt Q61606); assay: Binding affinity to glucagon receptor in mouse liver membrane by membrane filter assay; format: cell membranes
# Chain of Glucagon receptor (Mus musculus, UniProt Q61606) (Q61606 whole entry): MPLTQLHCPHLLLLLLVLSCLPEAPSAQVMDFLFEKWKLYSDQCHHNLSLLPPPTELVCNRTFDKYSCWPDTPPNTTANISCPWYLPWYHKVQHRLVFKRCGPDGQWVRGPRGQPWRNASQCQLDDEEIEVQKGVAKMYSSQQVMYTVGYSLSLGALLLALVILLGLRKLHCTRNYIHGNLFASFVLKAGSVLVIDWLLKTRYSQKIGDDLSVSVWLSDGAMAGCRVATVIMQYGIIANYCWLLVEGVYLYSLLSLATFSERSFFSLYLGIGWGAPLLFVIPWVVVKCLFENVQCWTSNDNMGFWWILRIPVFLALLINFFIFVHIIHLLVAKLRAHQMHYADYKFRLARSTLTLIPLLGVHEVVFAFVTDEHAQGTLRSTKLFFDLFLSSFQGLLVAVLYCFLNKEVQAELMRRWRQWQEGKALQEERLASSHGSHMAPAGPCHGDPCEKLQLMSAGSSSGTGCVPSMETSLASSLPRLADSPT
# [4] = Oral bioavailability in fasted Sprague-Dawley rat at 3.19 mg/kg by HTLC-MS/MS analysis; format: ADME, organism-based; settings: in vivo
# Procedure, shortened: (§1)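 Separate intravenous and peroral dosing arms per compound, with plasma concentration followed against time. Oral bioavailability (F_po) is reported per compound together with the intravenous half-life and clearance. The dose used for each arm is listed per compound.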
# [5] = Tmax in fasted Beagle dog at 0.25 mg/kg, iv and 0.5 mg/kg, po; format: ADME, organism-based, Canis lupus familiaris; settings: in vivo
# Procedure, shortened: (§2)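 Plasma concentration–time profiles were recorded after separate intravenous and peroral dosing at the per-compound doses listed. T_max is reported in min alongside C_max (ng/mL), intravenous half-life and clearance ((mL/min)/kg).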
# [6] = Clearance in fasted Beagle dog at 0.25 mg/kg, iv and 0.5 mg/kg, po; format: ADME, organism-based, Canis lupus familiaris; settings: in vivo
# Procedure, shortened: (§3)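 Dogs were dosed at 0.25 mg/kg iv and 0.5 mg/kg po, and plasma concentration was followed over time. Half-life came from the iv arm; clearance, Cmax and Tmax were also derived.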
# [7] = biological target: T1, Gastric inhibitory polypeptide receptor (Homo sapiens, UniProt P48546); assay: Binding affinity to human recombinant GIPR expressed in BHK cells by membrane filter assay; format: cell-based
# T1 sequence (P48546 whole entry): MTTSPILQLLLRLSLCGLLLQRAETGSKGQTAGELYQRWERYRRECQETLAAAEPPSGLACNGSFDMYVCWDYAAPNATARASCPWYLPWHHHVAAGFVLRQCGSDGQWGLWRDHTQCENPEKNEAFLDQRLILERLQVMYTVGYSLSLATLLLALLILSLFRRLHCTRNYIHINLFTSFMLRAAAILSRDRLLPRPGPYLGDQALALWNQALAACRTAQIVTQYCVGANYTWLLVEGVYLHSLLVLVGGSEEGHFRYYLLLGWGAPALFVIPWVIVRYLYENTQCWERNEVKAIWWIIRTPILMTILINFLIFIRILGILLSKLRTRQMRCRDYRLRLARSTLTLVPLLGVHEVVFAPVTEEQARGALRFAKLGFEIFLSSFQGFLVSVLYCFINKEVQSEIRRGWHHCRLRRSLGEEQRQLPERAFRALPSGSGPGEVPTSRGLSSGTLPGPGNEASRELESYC
# [8] = Cmax in fasted Beagle dog at 0.25 mg/kg, iv and 0.5 mg/kg, po; format: ADME, organism-based, Canis lupus familiaris; settings: in vivo; procedure, shortened: as §3
# Hepatocyte [9] = assay: Inhibition of glucagon-stimulated glucose production in human primary hepatocytes preincubated for 10 mins before glucagon addition by NADH-linked hexokinase assay; format: functional, cell-based
# Procedure, shortened: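 Cultured primary human hepatocytes were preincubated with compound for 10 min, then glycogenolysis was induced with 5 nM glucagon for 60 min. Glucose in the medium was measured against basal glycogenolysis. Albumin was present in the assay medium. IC50 was calculated from four experiments, mean ± SEM.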
# Homo sapiens [10] = species on record: Homo sapiens; assay: Selectivity for human recombinant glucagon receptor over human GLP1R
# [11] = biological target: T1, Gastric inhibitory polypeptide receptor; assay: Displacement of [125I]porcine GIP from human recombinant GIPR receptor expressed in BHK cells by scintillation proximity assay; format: cell-based
# Glucagon receptor [12] = biological target: T2, Glucagon receptor (Homo sapiens, UniProt P47871); assay: Binding affinity to human recombinant glucagon receptor expressed in BHK cells by membrane filter assay; format: cell-based
# T2 sequence (P47871 whole entry): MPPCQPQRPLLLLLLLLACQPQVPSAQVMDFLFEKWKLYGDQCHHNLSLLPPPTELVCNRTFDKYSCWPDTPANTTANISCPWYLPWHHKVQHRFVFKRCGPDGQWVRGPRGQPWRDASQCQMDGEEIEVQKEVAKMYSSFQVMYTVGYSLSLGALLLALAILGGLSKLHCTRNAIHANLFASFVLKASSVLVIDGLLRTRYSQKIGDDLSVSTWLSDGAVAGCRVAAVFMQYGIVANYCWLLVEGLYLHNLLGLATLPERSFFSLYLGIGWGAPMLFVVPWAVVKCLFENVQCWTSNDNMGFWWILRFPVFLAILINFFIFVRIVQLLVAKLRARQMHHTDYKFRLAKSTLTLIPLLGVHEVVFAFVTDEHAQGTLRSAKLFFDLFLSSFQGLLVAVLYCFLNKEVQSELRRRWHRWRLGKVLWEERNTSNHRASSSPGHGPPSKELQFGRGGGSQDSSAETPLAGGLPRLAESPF
# [13] = Oral bioavailability in fasted Beagle dog at 0.5 mg/kg; format: ADME, organism-based, Canis lupus familiaris; settings: in vivo; procedure, shortened: as §1
# [14] = Binding affinity to glucagon receptor in dog liver membrane by membrane filter assay; format: cell membranes, Canis lupus familiaris
# [15] = Half life in fasted Sprague-Dawley rat plasma at 1.49 mg/kg, iv by HTLC-MS/MS analysis; format: ADME, organism-based; parameters: dose 1.49 mg/kg, route intravenous
# Procedure, shortened: (§4)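 Rats were dosed intravenously and perorally in separate arms, and plasma concentration-time profiles were obtained. Half-life was taken from the iv arm. Clearance, oral bioavailability, Cmax and Tmax were derived from the profiles.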
# Hepatocyte [16] = assay: Inhibition of glucagon-stimulated glucose production in rat primary hepatocytes; format: functional, cell-based
# [17] = Clearance in fasted Sprague-Dawley rat at 1.49 mg/kg, iv and 3.19 mg/kg, po; format: ADME, organism-based; settings: in vivo; procedure, shortened: as §4
# [18] = Tmax in fasted Sprague-Dawley rat at 1.49 mg/kg, iv and 3.19 mg/kg, po; format: ADME, organism-based; settings: in vivo; procedure, shortened: as §2
# Glucagon receptor [19] = biological target: T2, Glucagon receptor; assay: Displacement of [125I]porcine glucagon from human recombinant glucagon receptor expressed in BHK cells by scintillation proximity assay; format: cell-based
# [20] = Half life in fasted Beagle dog at 0.25 mg/kg, iv; format: ADME, organism-based, Canis lupus familiaris; parameters: dose 0.25 mg/kg, route intravenous; settings: in vivo; procedure, shortened: as §3
# [21] = Cmax in fasted Sprague-Dawley rat at 1.49 mg/kg, iv and 3.19 mg/kg, po; format: ADME, organism-based; settings: in vivo; procedure, shortened: as §4
# Glucagon receptor [22] = biological target: Glucagon receptor (Rattus norvegicus, UniProt P30082); assay: Binding affinity to glucagon receptor in rat liver membrane by membrane filter assay; format: cell membranes
# Chain of Glucagon receptor (Rattus norvegicus, UniProt P30082) (P30082 whole entry): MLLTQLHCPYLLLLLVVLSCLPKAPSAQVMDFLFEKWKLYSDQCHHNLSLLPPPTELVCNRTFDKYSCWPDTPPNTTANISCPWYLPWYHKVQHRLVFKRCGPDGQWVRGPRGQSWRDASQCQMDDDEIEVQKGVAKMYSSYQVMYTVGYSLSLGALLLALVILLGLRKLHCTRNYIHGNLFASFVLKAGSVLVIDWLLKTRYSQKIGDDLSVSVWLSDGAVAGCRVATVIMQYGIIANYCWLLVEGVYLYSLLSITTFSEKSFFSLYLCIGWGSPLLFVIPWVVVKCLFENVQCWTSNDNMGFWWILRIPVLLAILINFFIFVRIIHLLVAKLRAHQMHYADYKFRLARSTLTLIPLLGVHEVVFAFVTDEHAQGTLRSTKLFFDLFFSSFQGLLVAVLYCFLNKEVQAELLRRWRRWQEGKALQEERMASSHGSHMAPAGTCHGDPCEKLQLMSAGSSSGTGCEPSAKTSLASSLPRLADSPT
# [23] = Binding affinity to glucagon receptor in monkey liver membrane by membrane filter assay; format: cell membranes, Macaca mulatta
# [24] = Clearance in fasted Sprague-Dawley rat at 1.1 mg/kg, iv and 2.1 mg/kg, po by HTLC-MS/MS analysis; format: ADME, organism-based; settings: in vivo; procedure, shortened: as §4
# [25] = Oral bioavailability in fasted Sprague-Dawley rat at 2.1 mg/kg by HTLC-MS/MS analysis; format: ADME, organism-based; settings: in vivo; procedure, shortened: as §1
# [26] = Cmax in fasted Sprague-Dawley rat at 1.1 mg/kg, iv and 2.1 mg/kg, po by HTLC-MS/MS analysis; format: ADME, organism-based; settings: in vivo; procedure, shortened: as §4
# [27] = Half life in fasted Sprague-Dawley rat plasma at 1.1 mg/kg, iv by HTLC-MS/MS analysis; format: ADME, organism-based; parameters: dose 1.1 mg/kg, route intravenous; procedure, shortened: as §4
# [28] = Tmax in fasted Sprague-Dawley rat at 1.1 mg/kg, iv and 2.1 mg/kg, po by HTLC-MS/MS analysis; format: ADME, organism-based; settings: in vivo; procedure, shortened: as §2
# [29] = Oral bioavailability in fasted Sprague-Dawley rat at 3.25 mg/kg by HTLC-MS/MS analysis; format: ADME, organism-based; settings: in vivo; procedure, shortened: as §1
# [30] = Cmax in fasted Sprague-Dawley rat at 1.60 mg/kg, iv and 3.25 mg/kg, po by HTLC-MS/MS analysis; format: ADME, organism-based; settings: in vivo; procedure, shortened: as §4
# [31] = Clearance in fasted Sprague-Dawley rat at 1.60 mg/kg, iv and 3.25 mg/kg, po by HTLC-MS/MS analysis; format: ADME, organism-based; settings: in vivo, 1.6 mg/kg; procedure, shortened: as §4
# [32] = Half life in fasted Sprague-Dawley rat plasma at 1.60 mg/kg, iv by HTLC-MS/MS analysis; format: ADME, organism-based; parameters: dose 1.6 mg/kg, route intravenous; settings: 1.6 mg/kg; procedure, shortened: as §4
# [33] = Tmax in fasted Sprague-Dawley rat at 1.60 mg/kg, iv and 3.25 mg/kg, po by HTLC-MS/MS analysis; format: ADME, organism-based; settings: in vivo; procedure, shortened: as §2
# [34] = Binding affinity to glucagon receptor in rabbit liver membrane by membrane filter assay; format: cell membranes, Oryctolagus cuniculus
IC50 [1],fold change (FC) (Homo sapiens [2]),IC50 (Glucagon receptor [3]),Tmax [5],clearance [6],IC50 [7],Cmax [8],fold change (FC) (Homo sapiens [10]),IC50 [11],IC50 (Glucagon receptor [12]),bioavailability [13],IC50 [14],IC50 (Glucagon receptor [19]),half-life [20],IC50 (Glucagon receptor [22]),IC50 [23],Compound,IC50 (Hepatocyte [9]),inhibition (Hepatocyte [16]),other results
5300 nM,5,552 nM,1.47 h,0.78 mL/min/kg,480 nM,1000 ng/mL,> 50,833 nM,51 nM,55%,96 nM,92 nM,3.92 h,2000 nM,72 nM,O=C(O)CCNC(=O)c1ccc(CN(c2ccc(OC(F)(F)F)cc2)c2nc(-c3ccc(C(F)(F)F)cc3)cs2)cc1,3600 nM,inactive,bioavailability [4]: 29%; half-life [15]: 7.57 h; clearance [17]: 2 mL/min/kg; Tmax [18]: > 6 h; Cmax [21]: 638 ng/mL
,5,218 nM,,,290 nM,,> 50,488 nM,59 nM,,,50 nM,,1800 nM,62 nM,O=C(O)CCNC(=O)c1ccc(CN(c2ccc3c(c2)Cc2ccccc2-3)c2nc(-c3ccc(OC(F)(F)F)cc3)cs2)cc1,700 nM,inactive,clearance [24]: 5 mL/min/kg; bioavailability [25]: 12%; Cmax [26]: 471 ng/mL; half-life [27]: 2.47 h; Tmax [28]: 5 h
4000 nM,5,372 nM,1.75 h,4.66 mL/min/kg,410 nM,120 ng/mL,> 50,649 nM,53 nM,16%,68 nM,76 nM,1.33 h,1400 nM,51 nM,O=C(O)CCNC(=O)c1ccc(CN(c2ccc(Cl)cc2)c2nc(-c3ccc(C(F)(F)F)cc3)cs2)cc1,2700 nM,inactive,bioavailability [29]: 13%; Cmax [30]: 216 ng/mL; clearance [31]: 5 mL/min/kg; half-life [32]: 2.25 h; Tmax [33]: 1.5 h; IC50 [34]: 943 nM

# — ChEMBL document CHEMBL1138494, “Human glucagon receptor antagonists with thiazole cores. A novel series with superior pharmacokinetic properties” (J Med Chem, 2009)
